Experimental findings from ChEMBL document CHEMBL4334452, “Monosaccharide Analogues of Anticancer Peptide R-Lycosin-I: Role of Monosaccharide Conjugation in Complexation and the Potential of Lung Cancer Targeting and Therapy” (J Med Chem, 2019) are described below.

In series [1] the target is T1, Solute carrier family 2, facilitated glucose transporter member 1 (Homo sapiens) (UniProt P11166).
T1 sequence (whole entry): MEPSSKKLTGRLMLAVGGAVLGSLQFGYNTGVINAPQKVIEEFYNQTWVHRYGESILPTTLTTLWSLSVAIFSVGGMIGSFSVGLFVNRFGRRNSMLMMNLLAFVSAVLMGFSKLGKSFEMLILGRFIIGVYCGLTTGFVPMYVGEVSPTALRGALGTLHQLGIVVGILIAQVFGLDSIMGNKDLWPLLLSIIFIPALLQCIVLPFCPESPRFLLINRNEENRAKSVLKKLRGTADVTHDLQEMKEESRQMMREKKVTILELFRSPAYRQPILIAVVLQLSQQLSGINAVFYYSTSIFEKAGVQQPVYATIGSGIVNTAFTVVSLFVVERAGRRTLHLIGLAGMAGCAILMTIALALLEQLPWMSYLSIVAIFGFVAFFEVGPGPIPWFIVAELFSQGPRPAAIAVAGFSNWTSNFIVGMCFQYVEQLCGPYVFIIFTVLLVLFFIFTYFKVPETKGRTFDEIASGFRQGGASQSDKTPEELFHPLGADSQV
As to the kind of experiment: Binding affinity to GLUT1 in human A549 cells assessed as cytotoxicity by measuring reduction in cell viability at 12.5 uM measured after 2 hrs in absence of GLUT1 inhibitor STF-31 by CCK8 assay. The series is classed as cell-based. In a few lines:
(§1)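 A549 cells at 2×10^3/well, grown overnight, then preincubated 4 h in F12K/10% FBS with or without STF-31 (1 µM final). […] Incubated a further 2 h at 37 °C; viability by CCK-8.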

Series [2] addresses T1, Solute carrier family 2, facilitated glucose transporter member 1 (Homo sapiens). As to the kind of experiment: Binding affinity to GLUT1 in human A549 cells assessed as cytotoxicity by measuring reduction in cell viability at 12.5 uM measured after 2 hrs in presence of GLUT1 inhibitor STF-31 by CCK8 assay. The series is classed as cell-based. The essentials: as §1
In general terms: Formazan colour is commonly taken as a measure of viable cells.

Series [3] shares this target. As to the kind of experiment: Binding affinity to GLUT1 in human A549 cells assessed as cytotoxicity by measuring reduction in cell viability at 40 umol/L measured up to 24 hrs in presence of 10% serum by CCK8 assay. The series is classed as cell-based.
For series [4] the target is unchanged. As to the kind of experiment: Binding affinity to GLUT1 in human A549 cells assessed as cytotoxicity by measuring cell viability at 12.5 uM measured after 2 hrs in absence of GLUT1 inhibitor STF-31 by CCK8 assay relative to control. The series is classed as cell-based. The essentials:
as §1

For series [5] the target is unchanged. As to the kind of experiment: Binding affinity to GLUT1 in human A549 cells assessed as cytotoxicity by measuring cell viability at 12.5 uM measured after 2 hrs in presence of GLUT1 inhibitor STF-31 by CCK8 assay relative to control. The series is classed as cell-based. The essentials: as §1
Series [6] has as its system HEK-293T. As to the kind of experiment: Cytotoxicity against HEK293T cells at 12.5 uM measured after 2 hrs by LDH release assay. The conditions noted are these: human. The series is classed as cell-based. (LDH leaks from cells whose membrane has failed.)
In series [7] the test system is A549. As to the kind of experiment: Cytotoxicity against GLUT1 knockout out human A549 cells assessed as reduction in cell viability measured after 24 hrs by CCK8 assay. The series is classed as functional, cell-based. The settings on record: A549, 24 h. In a few lines: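 A549 cells with GLUT1 knocked down by RNAi oligos, about 50% knockdown versus control oligos. Cells treated with a concentration series, read by 24-h serum-free CCK-8 viability, and an IC50 derived from the dose-response curve.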

The nature of series [8]: Drug uptake in GLUT1 knockout out human A549 cells at 12.5 uM measured after 2 hrs using FITC-labelled compound by fluorescence assay. In kind it is ADME, cell-based. The conditions noted are these: a549, 2 h. The essentials: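 FITC-labelled peptide at 12.5 µM for 2 h, given to A549 cells and to A549 GLUT1-RNAi knockdown cells. Total and fluorescent cells counted by automated cell counter; n=3.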

Series [9] in a line: Drug uptake in tumor of Balb/c nu/nu mouse xenografted with human A549 cells expressing luciferase gene at 3 mg/kg administered intratumorally measured after 6 hrs by fluorescence assay. In kind it is ADME, organism-based, Neoplasm. The conditions noted are these: in vivo, other.
Series [10] has as its system A549. As to the kind of experiment: Potency index, ratio of compound effect to R-lycosin-I effect for antitumor activity against human A549 cells expressing luciferase gene xenografted in Balb/c nu/nu mouse at 3 mg/kg administered intratumorally. In kind it is functional. In general terms: Xenograft models place foreign cells or tissue in a host animal.
Series [11] is described as follows: Toxicity in Balb/c nu/nu mouse xenografted with human A549 cells expressing luciferase gene assessed as effect on heart at 9 mg/kg, ip administered every 2 days for seven times measured on day 14 by H and E staining based assay. In kind it is organism-based. The conditions noted are these: in vivo, 48 h. In a few lines: (§2)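 Male BALB/c nu/nu mice bearing subcutaneous A549-luciferase xenografts received 9 mg/kg peptide i.p. (200 µL) every other day for seven doses, with a PBS control group of five. Heart, liver and kidney were fixed in 10% paraformaldehyde, sectioned and stained with H&E for histology.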

Series [12] is described as follows: Toxicity in Balb/c nu/nu mouse xenografted with human A549 cells expressing luciferase gene assessed as effect on liver at 9 mg/kg, ip administered every 2 days for seven times measured on day 14 by H and E staining based assay. In kind it is organism-based. The conditions noted are these: in vivo, 48 h. The essentials:
as §2

The nature of series [13]: Stability of the compound in serum (unknown origin) measured up to 48 hrs. In kind it is ADME, cell-free.
For series [14], the target named is T1, Solute carrier family 2, facilitated glucose transporter member 1 (Homo sapiens). As to the kind of experiment: Binding affinity to GLUT1 in human A549 cells assessed as cytotoxicity by measuring reduction in cell viability at 40 umol/L measured up to 48 hrs in presence of 10% serum by CCK8 assay relative to control. The series is classed as cell-based.
Series [15] has as its system A549. As to the kind of experiment: Antitumor activity against human A549 cells expressing luciferase gene xenografted in Balb/c nu/nu mouse assessed as increase in apoptotic cells at 9 mg/kg, ip administered every 2 days for seven times measured on day 14 by TUNEL assay. In kind it is functional, organism-based. In a few lines:
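Male BALB/c nu/nu mice, 4-6 weeks old, carrying subcutaneous A549-luciferase xenografts in the right back. Dosing started when tumors reached 100-200 mm³ (day 0), five per group. Peptide was given at 9 mg/kg i.p. in 200 µL every other day for 7 doses; PBS served as control. Bioluminescent imaging on day 14; tumor size and body weight tracked. Tumors fixed in paraformaldehyde, paraffin-sectioned, TUNEL-stained.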

Each structure is given as a SMILES string. Calls of active or inactive are those of the source. No cut-off for these calls is given here. *1 amine or outer side, *2 acyl side, *3 side chain or, on linkers, in order; H or OH if unused. Where a SMILES comes first, the peptide text is derived from it. The star is where a group is joined. NH(CH2)3O(βDGlc) = OC[C@H]1O[C@@H](OCCCN*)[C@H](O)[C@@H](O)[C@@H]1O; Glutaryl = O=C(CCCC(=O)[*:2])[*:1]

As for `CC[C@H](C)[C@H](NC(=O)[C@H](Cc1ccccc1)NC(=O)[C@H](CCCNC(=N)N)NC(=O)[C@H](C)NC(=O)[C@@H](NC(=O)[C@H](CO)NC(=O)[C@H](CCCNC(=N)N)NC(=O)[C@H](CCSC)NC(=O)[C@H](C)NC(=O)[C@H](CCCNC(=N)N)NC(=O)[C@H](Cc1ccccc1)NC(=O)[C@H](Cc1c[nH]c2ccccc12)NC(=O)CNC(=O)[C@@H](N)CCCNC(=N)N)[C@@H](C)CC)C(=O)N[C@@H](C)C(=O)N[C@@H](CCCNC(=N)N)C(=O)N[C@@H](CCC(=O)O)C(=O)N[C@@H](CCCNC(=N)N)C(=O)N[C@@H](CC(C)C)C(=O)N[C@@H](CCCNC(=N)N)C(=O)N[C@@H](CCC(=O)O)C(=O)N[C@@H](Cc1cnc[nH]1)C(=O)N[C@@H](CC(C)C)C(=O)O` (H-RGWFRAMRSIARFIARERLREHL-OH), the result in series [1] and in [2] was Active. In series [3], the outcome was inactive.
Turning to `CC[C@H](C)[C@H](NC(=O)[C@H](Cc1ccccc1)NC(=O)[C@H](CCCNC(=N)N)NC(=O)[C@H](C)NC(=O)[C@@H](NC(=O)[C@H](CO)NC(=O)[C@H](CCCNC(=N)N)NC(=O)[C@H](CCSC)NC(=O)[C@H](C)NC(=O)[C@H](CCCNC(=N)N)NC(=O)[C@H](Cc1ccccc1)NC(=O)[C@H](Cc1c[nH]c2ccccc12)NC(=O)CNC(=O)[C@H](CCCNC(=N)N)NC(=O)CCCC(=O)NCCCO[C@@H]1O[C@H](CO)[C@@H](O)[C@H](O)[C@H]1O)[C@@H](C)CC)C(=O)N[C@@H](C)C(=O)N[C@@H](CCCNC(=N)N)C(=O)N[C@@H](CCC(=O)O)C(=O)N[C@@H](CCCNC(=N)N)C(=O)N[C@@H](CC(C)C)C(=O)N[C@@H](CCCNC(=N)N)C(=O)N[C@@H](CCC(=O)O)C(=O)N[C@@H](Cc1cnc[nH]1)C(=O)N[C@@H](CC(C)C)C(=O)O` ({NH(CH2)3O(βDGlc)-Glutaryl}-RGWFRAMRSIARFIARERLREHL-OH), the Activity in [4] was 54%; in series [5], 40%; in series [6], “Non-Toxic”; in series [11] it was “Non-Toxic”; in series [12], “Non-Toxic”; in [14], 80%. Moreover, the IC50 (as a rule, the concentration that inhibits the measured activity by half) in series [7] amounted to 13.4 µM. Moreover, the Drug uptake result in series [8] was “Not Active”; in series [9], “Active”. The Ratio in series [10] was 1.6. Besides, the Stability result in series [13] is recorded as “Stable”. Besides, the outcome in series [15] was Active.
